Calls of active or inactive are those of the source.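 The calls were made as follows, unless noted: active = NADPH fluorescence slope more negative than the mean of all samples by about 3 SD, 99.7% confidence; inactive = the rest.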

The nature of test [1]: inhibitors of TNFa-induced NFkB p65 translocation, primary screen, imaging, HUVEC, MLSMR starter and 10KST1 sets (AID 438;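 active = inhibition above 20% together with a positive visual image hit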;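 also: compound added about 3h40 before a 20 min TNFalpha stimulation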;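 as to inhibition: signal is the nuclear over cytoplasmic p65 intensity ratio per well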). As to conditions: HUVEC TNFa-induced p65 nuclear translocation; cell count: measured here: nuclei count (cytotoxicity indicator), at 2.08 µM; inhibition: at 2 µM, stronger effect = higher value, 0% TNFa-plus-vehicle, 100% no-TNFa wells.
A short description of test [2]: endothelial E-selectin expression blockers – imaging, HUVEC, immunofluorescence, MLSMR starter and 10KST1 sets, primary screen (AID 487;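 active = visually confirmed hit in the image check and inhibition above 20%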;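 as to inhibition: signal is fraction of cell area covered by stained E-selectin grains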;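 as to nuclei count: 100% = median nuclei count of all wells on the same plate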). As to conditions: HUVEC TNFalpha-induced E-selectin immunofluorescence imaging, at 2 µM; inhibition: stronger effect = higher value; nuclei count: measured here: cell number, toxicity.
The nature of test [3]: Primary imaging screen for DUSP6 inhibitors that restore phospho-Erk in transfected HeLa cells, chemical complementation (AID 609;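 active = compounds giving at least 50% inhibition in the cell-based MKP-3 phosphatase rescue imaging test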;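 as to inhibition: phospho-Erk level distribution per well compared with pooled transfected vehicle control wells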). The note with it: HeLa MKP-3 transfected, phospho-Erk imaging KS statistic, at 10 µM, cells stimulated with TPA for 15 min.
In test [4] the target is Dual specificity protein phosphatase 6 (Homo sapiens) (UniProt Q16828). Described as above. The note with it: HeLa MKP-3 transfected, phospho-Erk imaging KS statistic; at 10 µM; stronger effect = higher value; cells stimulated with TPA for 15 min.
Chain of Dual specificity protein phosphatase 6 (Homo sapiens) (Q16828 whole entry, looked up): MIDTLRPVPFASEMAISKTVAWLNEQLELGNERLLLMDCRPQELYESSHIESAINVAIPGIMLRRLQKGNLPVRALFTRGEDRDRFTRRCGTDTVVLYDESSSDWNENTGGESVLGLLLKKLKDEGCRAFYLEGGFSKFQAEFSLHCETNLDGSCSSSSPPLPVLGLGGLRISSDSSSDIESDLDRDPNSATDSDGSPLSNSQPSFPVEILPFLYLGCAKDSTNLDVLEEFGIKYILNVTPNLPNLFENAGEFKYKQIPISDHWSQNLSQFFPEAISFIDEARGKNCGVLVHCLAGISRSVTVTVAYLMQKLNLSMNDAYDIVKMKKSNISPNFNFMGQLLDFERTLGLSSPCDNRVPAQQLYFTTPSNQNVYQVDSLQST
Test [5] concerns the target Voltage-gated potassium channel subunit beta-2 (Rattus norvegicus) (UniProt P62483). As to the kind of experiment: inhibitors of rat Kvbeta2 reductase activity – biochemical, NADPH fluorescence, primary screen (AID 622;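 active = fluorescence slope higher than the sample average by over 3 SD, cut at about -0.22 in these data, passing the limit was not always enough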;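 also: slope of raw intensity against log time taken from 70 to 1610 s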). The note with it: recombinant KvBeta, 4-cyanobenzaldehyde reduction, at 10 µM, stronger effect = higher value.
For test [6] the target is unchanged. The test can be described thus: enhancers of rat Kvbeta2 NADPH turnover – biochemical, NADPH fluorescence, primary screen (AID 623).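 Also: fluorescence intensity change per second fitted from 20 to 320 s.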 As to conditions: Recombinant KvBeta, NADPH fluorescence decrease slope, 10 min; at 10 µM; stronger effect = lower value.
The target of test [7] is Alpha-2C adrenergic receptor (Homo sapiens) (UniProt P18825). The test can be described thus: compounds altering alpha2C-coupled GIRK flux – cell-based, HEK293 alpha2C/GIRK1/2, thallium flux, primary screen (AID 624;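 active = fluorescence slope after compound addition differing from the mean of all screened samples at 99.7% confidence, in either direction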;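 also: slope of fluorescence ratio to pre-addition baseline per second over 15 to 24 s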). As to conditions: thallium flux BTC fluorescence, at 10 µM, actives lie on both sides.
Chain of Alpha-2C adrenergic receptor (Homo sapiens) (P18825 whole entry, looked up): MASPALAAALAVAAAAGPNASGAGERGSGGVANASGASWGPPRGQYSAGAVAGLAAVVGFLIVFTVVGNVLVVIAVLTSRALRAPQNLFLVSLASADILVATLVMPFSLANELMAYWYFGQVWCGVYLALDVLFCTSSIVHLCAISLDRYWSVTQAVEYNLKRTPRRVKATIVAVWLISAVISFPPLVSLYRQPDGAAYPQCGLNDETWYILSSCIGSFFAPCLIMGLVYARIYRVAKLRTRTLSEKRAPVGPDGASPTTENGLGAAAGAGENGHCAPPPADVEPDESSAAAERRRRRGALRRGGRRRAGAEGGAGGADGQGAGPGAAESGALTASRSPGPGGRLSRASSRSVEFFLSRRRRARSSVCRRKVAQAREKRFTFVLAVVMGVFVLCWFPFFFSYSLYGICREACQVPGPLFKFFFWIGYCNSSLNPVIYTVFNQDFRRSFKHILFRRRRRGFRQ
Test [8] in a line: inhibitors of larval lipid processing in zebrafish, primary screen, whole organism, PED6 fluorescence, gall bladder and intestine (AID 686;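 active = a full or partial loss of lipid-probe fluorescence in the fish gall bladder, intestine or both, judged by eye; inactive = no fluorescence loss, or compound toxic to the fish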;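 also: signal comes from phospholipase A2 cleavage of quenched PED6 carried via bile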). As to conditions: Zebrafish larvae PED6 lipid processing, fluorescence scoring; screened at 20 µM (by protocol). Summed up: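 Doses: 20 µM single dose. Test system: live zebrafish larvae aged 5-7 days, whole organism. Quantity: five larvae per well. Measured by: By-eye fluorescence microscopy. Reagent: ingested quenched lipid PED6 at 100 nM. Read-out: visual per-well fluorescence inhibition score. Times: overnight exposure of larvae to compound plus PED6.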

Test [9] is described as follows: loss of swimming-algae plug formation – whole organism, Chlamydomonas reinhardtii, WT vs cilia-less mutant, absorbance, 96-well, primary screen (AID 463189;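 active = inhibition at or above 50% relative to wild type and mutant plate controls; inactive = inhibition below 50%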;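 also: 0% = wild type cc124 cells in DMSO and 100% = ciliumless bld1 mutant cells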). As to conditions: Chlamydomonas reinhardtii gravitaxis, OD600 absorbance, 2 days; at 10 µM; stronger effect = higher value.
[10] abbreviates: measured here: cell density z-score.
Where [11] appears, read: measured here: nuclear c-Myc green intensity z-score.
The mark [12] stands for this setting: measured here: nuclear pErk red intensity z-score, stronger effect = higher value.

Chain of Voltage-gated potassium channel subunit beta-2 (Rattus norvegicus) (P62483 whole entry, looked up): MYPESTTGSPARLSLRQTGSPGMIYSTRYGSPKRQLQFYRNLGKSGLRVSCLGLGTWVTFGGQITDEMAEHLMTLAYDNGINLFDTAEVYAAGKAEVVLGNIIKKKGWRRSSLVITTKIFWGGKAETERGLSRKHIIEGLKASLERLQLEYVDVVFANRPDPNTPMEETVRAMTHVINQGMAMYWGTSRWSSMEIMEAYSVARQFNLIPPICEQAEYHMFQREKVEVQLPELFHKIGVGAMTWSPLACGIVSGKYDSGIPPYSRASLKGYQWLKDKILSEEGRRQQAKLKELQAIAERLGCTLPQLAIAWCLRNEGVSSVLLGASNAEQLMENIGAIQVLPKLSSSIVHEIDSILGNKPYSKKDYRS

In the case of `COc1cccc(-c2nc(N3CC(C)CC(C)C3)c3ccccc3n2)c1O` (centres undefined), in test [1], the cell count amounted to 535. Moreover, the inhibition in [1] is -11.7% (inactive); in [2], -37.3% (inactive); in [4], -5.26% (inactive); in [9], 0.389% (inactive). This compound also had a nuclei count in test [2] of 180%. Also, the z-score is -0.935 in test [3] (setting [10]), 0.42 in test [3] (setting [11]) and 2.09 in [3] (setting [12]). Besides, the fluorescence slope in [5] is -0.393 (inactive). Moreover, in test [6], the NADPH fluorescence slope was -2.4e-05 (inactive). For the same compound, the slope in test [7] is 0.00414 (inactive). Moreover, the compound was classed as inactive in test [8].
Regarding `COCCOCCOCCC(=O)NC1CC2CCC1(C)C2(C)C` (centres undefined), the cell count in test [1] was found to be 580. Moreover, the inhibition was -10.5% (inactive) in [1], 32.9% (inactive) in [2], 6.51% (inactive) in [4] and 13.6% (inactive) in [9]. Further, the nuclei count in [2] turned out to be 158%. Also, the figures for the z-score in test [3] (setting [10]), in test [3] (setting [11]) and in [3] (setting [12]) were 0.451, -0.414 and -0.476, respectively. Moreover, the fluorescence slope in test [5] was -0.459 (inactive). Further, the NADPH fluorescence slope in [6] was -1.1e-05 (inactive). In addition, the slope in [7] was 0.00758 (inactive). In test [8], the result was inactive.
Consider `CCN(CC)CCCn1c(C)cc2c(c1=O)C(c1ccc(OC)c(OC)c1OC)C(C#N)=C(N)O2` (centres undefined), for which the cell count in test [1] amounted to 439. Besides, the inhibition is 13.1% (inactive) in test [1], -23% (inactive) in [2], 2.46% (inactive) in test [4] and -3.45% (inactive) in [9]. The same compound gave a nuclei count in [2] of 134%. The results for the z-score in test [3] (setting [10]), in test [3] (setting [11]) and in test [3] (setting [12]) were -1.55, -0.016 and 0.949, respectively. Further, the fluorescence slope in test [5] is -0.389 (inactive). The NADPH fluorescence slope in test [6] was -3.6e-05 (inactive). Also, the slope in [7] is 0.0068 (inactive). For the same compound, the compound was called inactive in [8].
With `C=CCn1c(=S)[nH]c2ccccc2c1=O`, the cell count in test [1] is 649. Further, the inhibition in test [1] was 1.8% (inactive); in test [2], -30.6% (inactive); in test [4], 5.57% (inactive); in test [9] it was -14.1% (inactive). Further, the nuclei count in test [2] worked out at 130%. Besides, the figures for the z-score in [3] (setting [10]), in test [3] (setting [11]) and in test [3] (setting [12]) were -0.515, 0.859 and 0.00467, respectively. Further, the fluorescence slope in [5] was -0.46 (inactive). For the same compound, in [6], the NADPH fluorescence slope was -0.000371 (inactive). In [7], the slope was 0.00865 (inactive). Further, in test [8], the compound was called inactive.
With `CCC1CCCCN1c1nc(-c2cccc(OC)c2O)nc2ccccc12` (centres undefined), the cell count in [1] is 322. The inhibition was 0.9% (inactive) in [1], -128% (inactive) in test [2], -8.76% (inactive) in [4] and 3.59% (inactive) in test [9]. In addition, the nuclei count in test [2] worked out at 154%. For the same compound, the figures for the z-score in [3] (setting [10]), in test [3] (setting [11]) and in test [3] (setting [12]) were -0.599, 0.187 and 0.757, respectively. In addition, the fluorescence slope in [5] was -0.454 (inactive). The NADPH fluorescence slope in test [6] was -0.000132 (inactive). The slope in test [7] is 0.00525 (inactive).
Take `CCN(CC)CCN1C(=O)C(=O)/C(=C(/O)c2ccc(F)cc2)C1c1ccncc1` (centres undefined): the cell count in test [1] is 519. In addition, the inhibition was -13.3% (inactive) in [1], -36.8% (inactive) in test [2], -11.5% (inactive) in [4] and -7.51% (inactive) in test [9]. Besides, the nuclei count in test [2] stood at 110%. Moreover, the z-score was 0.315 in test [3] (setting [10]), 0.605 in test [3] (setting [11]) and -0.561 in test [3] (setting [12]). Further, in test [5], the fluorescence slope is -0.542 (inactive). Also, the NADPH fluorescence slope in test [6] is -1e-05 (inactive). In addition, the slope in test [7] was 0.00505 (inactive). The compound was called inactive in test [8].
Regarding `c1ccc2c(NCC3CCCO3)nc(-c3ccncc3)nc2c1` (centres undefined), the cell count in test [1] is 296. Besides, the inhibition is 1.9% (inactive) in test [1], -260% (inactive) in [2], 1.48% (inactive) in test [4] and 141% (active) in [9]. This compound returned a nuclei count in test [2] of 134%. For the same compound, the z-score in test [3] (setting [10]) was 0.349; in test [3] (setting [11]), -0.718; in [3] (setting [12]), -1.13. Besides, the fluorescence slope in test [5] is -0.516 (inactive). In [6], the NADPH fluorescence slope was -3.7e-05 (inactive). For the same compound, the slope in test [7] was 0.00585 (inactive).

The record behind these values is PubChem BioAssay.
